For one assay, the system named is HaCaT. The experiment in a line: Inhibitory activity of HaCaT keratinocyte cell line. In kind it is functional, cell-based. Particulars: Homo sapiens. Put shortly: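 HaCaT keratinocytes kept in DMEM with 5% FCS, trypsinized and seeded at 4000 cells/0.2 mL/well. After 24 h, medium was replaced with fresh medium holding graded compound concentrations. Proliferation was read after 3–4 days by sulforhodamine B colorimetry. IC50 values are the average of at least two independent measurements.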

Assay [1] deals with Epidermal growth factor receptor (Homo sapiens, UniProt P00533). The experiment in a line: Inhibition of EGF-R Tyrosine kinase (TK).
Sequence of Epidermal growth factor receptor (P00533 whole entry): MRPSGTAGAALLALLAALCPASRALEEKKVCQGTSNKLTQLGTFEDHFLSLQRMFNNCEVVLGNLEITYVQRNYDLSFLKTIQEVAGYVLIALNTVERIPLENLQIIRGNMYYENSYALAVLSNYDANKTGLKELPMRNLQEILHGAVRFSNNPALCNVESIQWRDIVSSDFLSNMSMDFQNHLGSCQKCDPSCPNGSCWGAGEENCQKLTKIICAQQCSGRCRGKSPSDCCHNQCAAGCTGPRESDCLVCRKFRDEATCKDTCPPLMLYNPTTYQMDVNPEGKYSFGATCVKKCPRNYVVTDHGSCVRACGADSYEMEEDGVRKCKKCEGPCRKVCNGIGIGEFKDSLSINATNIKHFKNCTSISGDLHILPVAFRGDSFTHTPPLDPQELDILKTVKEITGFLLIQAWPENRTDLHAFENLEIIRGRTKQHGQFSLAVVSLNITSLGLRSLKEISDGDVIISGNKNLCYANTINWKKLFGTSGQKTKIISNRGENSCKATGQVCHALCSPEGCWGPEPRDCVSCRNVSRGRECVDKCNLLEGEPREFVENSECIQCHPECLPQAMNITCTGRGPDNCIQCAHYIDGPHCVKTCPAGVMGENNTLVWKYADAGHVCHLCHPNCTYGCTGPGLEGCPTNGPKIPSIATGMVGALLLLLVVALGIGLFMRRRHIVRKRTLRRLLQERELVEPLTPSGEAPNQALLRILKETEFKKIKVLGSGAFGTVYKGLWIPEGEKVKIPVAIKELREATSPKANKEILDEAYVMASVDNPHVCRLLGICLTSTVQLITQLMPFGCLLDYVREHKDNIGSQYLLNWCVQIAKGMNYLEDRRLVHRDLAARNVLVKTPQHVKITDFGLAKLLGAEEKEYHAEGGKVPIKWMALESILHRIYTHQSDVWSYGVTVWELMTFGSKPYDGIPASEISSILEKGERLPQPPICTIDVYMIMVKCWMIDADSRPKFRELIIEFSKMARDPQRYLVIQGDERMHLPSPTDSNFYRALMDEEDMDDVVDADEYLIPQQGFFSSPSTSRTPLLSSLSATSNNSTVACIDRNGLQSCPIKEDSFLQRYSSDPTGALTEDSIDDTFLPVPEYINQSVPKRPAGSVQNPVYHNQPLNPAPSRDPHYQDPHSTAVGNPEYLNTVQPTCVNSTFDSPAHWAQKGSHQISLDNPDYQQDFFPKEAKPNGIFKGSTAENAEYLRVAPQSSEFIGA
Another assay relates to HeLa. In words: Inhibition of HeLa cell proliferation. Particulars: Homo sapiens.
In another assay the test system is SK-BR-3. The experiment in a line: Inhibition of SK-BR-3 cell proliferation. Particulars: Homo sapiens. Format: functional, cell-based. Put shortly: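 Tumour cells grown at 37 °C without antibiotics. Harvested at exponential growth (suspension lines) or 60–90% confluence (adherent lines, trypsinized), then seeded at 1000–5000 cells/well. Cultured 3–4 days with graded compound concentrations. Proliferation read by sulforhodamine B for adherent cells or MTT for suspension cells. IC50 derived from the concentration series.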

The next assay concerns MCF7. The experiment in a line: Inhibition of MCF-7 cell proliferation. Particulars: Homo sapiens.
The next assay concerns U-937. In words: Inhibition of U937 cell proliferation. In kind it is functional, cell-based. The note with it: Homo sapiens.
The next assay deals with P388. In words: Inhibition of P388 cell proliferation. Particulars: Mus musculus.
The test system of a further assay is KB. The experiment in a line: Inhibition of KB cell proliferation. The note with it: Homo sapiens.
Another assay has as its system A-431. In words: Inhibition of A431 cell proliferation. Particulars: Homo sapiens.
The test system of the next assay is MDA-MB-468. In words: Inhibition of MDA-MB-468 cell proliferation. Format: functional, cell-based. The note with it: Homo sapiens.
The next assay has as its system MDA-MB-231. In words: cells. Particulars: Homo sapiens.
Another assay relates to K562. In words: Inhibition of K562 cell proliferation. The note with it: Homo sapiens.
Assay [2] deals with L1210. In words: (§1) Inhibition of L1210 cell proliferation. In kind it is functional, cell-based. The note with it: Mus musculus.
Another assay relates to LoVo. In words: Inhibition of LOVO cell proliferation. Format: functional, cell-based. The note with it: Homo sapiens.
In assay [3] the test system is L1210. The assay is described as §1. The note with it: Mus musculus.
For another assay, the system named is SCL-1. The experiment in a line: Inhibition of SCL-1 cell proliferation. Particulars: Homo sapiens.
The next assay has as its system B16. In words: Inhibition of B16F1 cell proliferation. The note with it: Mus musculus.

For orientation: IC50 means the concentration that inhibits the measured activity by half. Lower therefore signals greater potency. Consider `O=C(O)c1cc(N(Cc2ccccc2O)Cc2cc(O)ccc2O)ccc1O` [LAVENDUSTIN A], for which the values for the IC50 (with HaCaT; in [1]) were above 100000 nM and 4100 nM, respectively.

Turning to `COc1cc2c(c(OC)c1OC)-c1ccc(OC)c(=O)cc1[C@@H](NC(C)=O)CC2` [COLCHICINE], the IC50 with HeLa came to 18 nM; in the assay on SK-BR-3 it was 5 nM; with MCF7, 15.3 nM; in the assay with U-937 it was 5.2 nM; with P388, 9.5 nM; with KB it was 5.6 nM. Moreover, the IC50 in the assay with A-431 was 14 nM; in the assay with MDA-MB-468, 6.9 nM; in the assay on MDA-MB-231, 20.5 nM; in the assay with K562 it was 14.1 nM; in the assay on L1210 [2], 14.7 nM; with LoVo, 6 nM.

Compound `COC(=O)c1cc(CCc2cc(O)ccc2O)ccc1O` showed an IC50 with HaCaT of 18000 nM.

Regarding `O=C(O)c1cc(NCc2cc(O)ccc2O)ccc1O` [LAVENDUSTIN C], in the assay with HaCaT, the half-maximal inhibitory concentration (IC50) was at least 100000 nM.

In the case of `COC(=O)c1cc(NCc2cc(O)ccc2O)ccc1O`, the IC50 amounted to 29000 nM with HaCaT and 24400 nM in assay [1].

On to `COc1ccc(OC)c(CCc2ccc(O)c(C(=O)O)c2)c1`, for which the IC50 in the assay with HaCaT came to 4800 nM.

In the assay with HaCaT, `COC(=O)c1cc(/C=C/c2cc(OC)ccc2OC)ccc1O` yielded an IC50 of 5600 nM.

In the assay with HaCaT, `COC(=O)c1cc(/C=C\c2cc(OC)ccc2OC)ccc1O` displayed an IC50 of 3900 nM.

For `COC(=O)c1cc(COc2cc(OC)ccc2OC)ccc1O`, the IC50 in the assay on HaCaT came to 14000 nM.

Consider `COC(=O)c1cc(NCc2cc(OC)ccc2OC)ccc1O`, for which the concentration for half-maximal inhibition (IC50) with HaCaT worked out at 1500 nM.

As to `COC(=O)c1cc(CNc2cc(OC)ccc2OC)ccc1O`, in the assay on HaCaT, the IC50 was 72000 nM.

In the case of `COC(=O)c1cc(CCc2cc(OC)ccc2OC)ccc1O`, the concentration for half-maximal inhibition (IC50) in the assay with HeLa was 470 nM; in the assay with SK-BR-3, 31 nM; in the assay on MCF7, 19 nM; in the assay with L1210 [3], 415 nM; in the assay with U-937, 320 nM; in the assay on P388, 338 nM. The IC50 was determined as 192 nM with KB; 213 nM with A-431; 40 nM in the assay on HaCaT; 46.5 nM with MDA-MB-468; 428 nM with MDA-MB-231; 218 nM with K562. Also, the IC50 with SCL-1 is 383 nM; in assay [1] it was above 100000 nM; in the assay on LoVo it was 185 nM; in the assay on B16, 269 nM.

As to `COc1ccc(OC)c(CNc2ccc(O)c(C(=O)O)c2)c1`, the half-maximal inhibitory concentration (IC50) in the assay with HaCaT is 92000 nM; in assay [1], above 100000 nM.

As to `O=C(O)c1cc(CCc2cc(O)ccc2O)ccc1O`, the IC50 is above 100000 nM in the assay on HaCaT and 3300 nM in assay [1].

For the origin of these results see ChEMBL document CHEMBL1127418, “Novel antiproliferative agents derived from lavendustin A” (J Med Chem, 1994).
